Data reported in ChEMBL document CHEMBL1275360, “1-Bromo-3-(1',1'-dimethylalkyl)-1-deoxy-Δ(8)-tetrahydrocannabinols: New selective ligands for the cannabinoid CB(2) receptor” (Bioorg Med Chem, 2010).

What was measured:
[1] = molecular target: Cannabinoid receptor 1 (Homo sapiens, UniProt P21554); assay: Binding affinity to CB1 receptor
[2] = molecular target: T1, Cannabinoid receptor 2 (Homo sapiens, UniProt P34972); assay: Binding affinity to CB2 receptor
[3] = molecular target: Cannabinoid receptor 1 (Rattus norvegicus, UniProt P20272); assay: Displacement of [3H]CP-55940 from CB1 receptor in Sprague-Dawley rat brain membranes after 1 hr by liquid scintillation spectrophotometry; format: cell membranes, Membrane
Summary of the method: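 Membranes from whole rat brain (CB1) or human CB2-expressing CHO cells (CB2) were incubated 1 hr at 30°C with 1 nM [3H]CP-55,940 and six competitor concentrations (0.1 nM–10 μM). Buffer contained 5 mg/ml BSA, ethanol ≤0.4%. Nonspecific binding was defined with 1 μM CP-55,940. Separation on polyethyleneimine-treated GF/B filters, then scintillation counting. IC50 from log-linear regression, Ki via Cheng-Prusoff; triplicate, 3–6 repeats.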

[4] = molecular target: T1, Cannabinoid receptor 2; assay: Displacement of [3H]CP-55940 from human CB2 receptor expressed in CHO cells after 1 hr by liquid scintillation spectrophotometry; format: cell-based
[5] = Selectivity ratio of IC50 for CB1 receptor in Sprague-Dawley rat brain membranes to IC50 for human CB2 receptor; format: cell membranes; details: Membrane
[6] = molecular target: T1, Cannabinoid receptor 2; assay: Agonist activity at human CB2 receptor expressed in CHO cells assessed as stimulation of [35S]GTPgammaS binding after 1.5 hrs by liquid scintillation spectrophotometry; format: functional, cell-based
Summary of the method: (§1)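 Membranes from CB2-CHO cells grown in DMEM/Ham F-12 with G418 and 5% fetal calf serum. Reactions used 10 μg membrane protein with 10 μM GDP, 0.1 nM radiolabelled GTPγS, 1 mg/mL BSA and varied drug concentrations in NaCl/EGTA Tris buffer pH 7.4, for 1.5 hr at 30°C. Nonspecific binding (unlabeled GTPγS) subtracted; filtration, scintillation counting. Nonlinear regression; Emax relative to 3 μM CP-55,940; mean ± SEM, ≥3 experiments in triplicate.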

[7] = molecular target: T1, Cannabinoid receptor 2; assay: Agonist activity at human CB2 receptor expressed in CHO cells assessed as stimulation of [35S]GTPgammaS binding after 1.5 hrs by liquid scintillation spectrophotometry relative to CP-55940; format: functional, cell-based; summary of the method: as §1

T1 sequence (P34972 whole entry): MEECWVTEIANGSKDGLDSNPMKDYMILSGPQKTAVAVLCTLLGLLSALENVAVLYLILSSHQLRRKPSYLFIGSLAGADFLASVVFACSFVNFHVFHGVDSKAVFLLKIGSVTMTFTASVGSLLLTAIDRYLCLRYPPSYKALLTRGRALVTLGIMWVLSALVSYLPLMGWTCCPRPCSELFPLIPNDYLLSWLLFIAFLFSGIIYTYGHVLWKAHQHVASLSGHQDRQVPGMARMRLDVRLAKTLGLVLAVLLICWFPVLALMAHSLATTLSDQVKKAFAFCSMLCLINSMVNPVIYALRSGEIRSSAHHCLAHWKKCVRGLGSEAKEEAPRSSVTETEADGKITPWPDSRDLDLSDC
Cannabinoid receptor 1 (Rattus norvegicus, UniProt P20272), sequence (P20272 whole entry): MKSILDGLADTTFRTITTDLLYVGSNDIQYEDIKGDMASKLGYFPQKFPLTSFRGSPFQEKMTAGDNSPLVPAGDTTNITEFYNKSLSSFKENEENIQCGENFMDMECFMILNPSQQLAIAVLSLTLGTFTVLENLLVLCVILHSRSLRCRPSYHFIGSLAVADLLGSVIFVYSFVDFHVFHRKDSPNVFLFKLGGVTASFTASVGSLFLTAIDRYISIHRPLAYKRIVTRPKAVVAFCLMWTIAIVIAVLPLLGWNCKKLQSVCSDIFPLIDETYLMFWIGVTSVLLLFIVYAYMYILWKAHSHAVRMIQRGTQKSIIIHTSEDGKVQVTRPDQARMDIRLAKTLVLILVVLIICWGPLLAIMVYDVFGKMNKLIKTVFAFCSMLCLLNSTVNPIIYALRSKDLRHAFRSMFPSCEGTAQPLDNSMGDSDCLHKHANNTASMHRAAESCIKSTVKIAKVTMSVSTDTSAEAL
Cannabinoid receptor 1 (Homo sapiens, UniProt P21554), sequence (P21554 whole entry): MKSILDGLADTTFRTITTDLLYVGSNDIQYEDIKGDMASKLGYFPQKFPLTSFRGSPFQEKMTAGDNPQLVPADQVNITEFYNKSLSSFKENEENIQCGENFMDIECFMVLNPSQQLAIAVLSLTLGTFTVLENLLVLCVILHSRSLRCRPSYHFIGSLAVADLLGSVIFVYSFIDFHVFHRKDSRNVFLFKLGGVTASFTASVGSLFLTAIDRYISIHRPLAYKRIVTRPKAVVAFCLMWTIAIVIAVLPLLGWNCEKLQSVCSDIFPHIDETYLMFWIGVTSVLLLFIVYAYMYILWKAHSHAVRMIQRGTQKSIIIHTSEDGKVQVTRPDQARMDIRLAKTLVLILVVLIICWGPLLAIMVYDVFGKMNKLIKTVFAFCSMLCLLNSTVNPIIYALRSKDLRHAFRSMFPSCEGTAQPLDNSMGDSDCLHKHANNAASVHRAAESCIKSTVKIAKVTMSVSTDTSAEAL

Structure (SMILES)	Ki [1]	Ki [2]	Ki [3]	Ki [4]	Ratio Ki [5]	EC50 [6]	Emax [7]
CCCCCCC(C)(C)c1ccc2c(c1)OC(C)(C)[C@@H]1CC=C(C)C[C@@H]21	23 nM	2.9 nM	–	–	–	–	–
CCCCCc1cc(Br)c2c(c1)OC(C)(C)[C@@H]1CC=C(C)C[C@@H]21	–	–	> 10000 nM	555 nM	18	–	–
CCCC(C)(C)c1ccc2c(c1)OC(C)(C)[C@@H]1CC=C(C)C[C@@H]21	–	–	677 nM	–	294	4 nM	112%
CCCCC(C)(C)c1cc(Br)c2c(c1)OC(C)(C)[C@@H]1CC=C(C)C[C@@H]21	–	–	1140 nM	71 nM	16	–	–
CCCCCCC(C)(C)c1cc(Br)c2c(c1)OC(C)(C)[C@@H]1CC=C(C)C[C@@H]21	–	–	562 nM	34 nM	27	15 nM	91%
CCCC(C)(C)c1cc(Br)c2c(c1)OC(C)(C)[C@@H]1CC=C(C)C[C@@H]21	–	–	> 10000 nM	265 nM	38	–	–
CCCCCCC(C)(C)c1ccc2c(c1)OC(C)(C)[C@@H]1CC=C(CO)C[C@@H]21	1.2 nM	0.032 nM	–	–	–	–	–
CCCCCC(C)(C)c1cc(Br)c2c(c1)OC(C)(C)[C@@H]1CC=C(C)C[C@@H]21	–	–	1440 nM	28 nM	52	28.6 nM	92.3%
